Assay results as given in publication PMC8489793 (ACS chemical biology, 2019).
“Also recorded” adds a separate entry of the source.

Columns and labels:
[1] = system: PyMT mammary tumors; test: transplanted PyMT mouse mammary tumor model; assay type: in vivo
How it was run: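 PyMT-expressing mouse mammary cells were transplanted into the fat pads of 3-week-old female FVB mice. Tumour-bearing mice were assigned to four groups for 21 days: test compound 100 mg/kg i.p. once daily, 25 mM ZnSO4 continuously in drinking water, both, or PBS i.p. once daily. Mice were euthanised at 2 cm tumour diameter, and Kaplan–Meier survival analysis was used.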

[2] = system: caspase 3/7, 8, or 9 activity in T47D, MDA-MB-231, and MCF-10A; test: quantification of caspase activity; assay type: cell-based, human; conditions: 6 or 72 h
How it was run: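 Caspase activity quantified after 6 or 72 h exposure to test compound with ZnSO4; staurosporine used as positive control. Mean and SD of three replicates.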

[3] = system: MCF-10A cells; test: intracellular Zn^2+ by FluoZin-3 and flow cytometry; assay type: cell-based, human
How it was run: (§1)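 Intracellular free Zn2+ measured by FluoZin-3 staining and flow cytometry after 1, 3, 24 or 48 h of treatment with test compound, with or without ZnSO4. For MCF-7, an extra 24 h arm included actinomycin D to block transcription. Mean and SEM of three replicates, compared with control.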

[4] = system: PyMT primary tumor organoids; test: 3D primary tumor organoid culture; assay type: cell-based; conditions: 144 h
How it was run: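 PyMT mouse tumor cells embedded as organoids in Matrigel and cultured 144 h. Test compound and/or ZnSO4, or vehicle, present from 48 h to the end. Final staining with Hoechst, calcein AM (live) and SYTOX Orange (dead), then imaged.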

[5] = system: MT1 and MT2 in renal and hepatic tissue; test: RT-PCR of metallothionein expression in tissue of treated mice; assay type: in vivo; conditions: 100 mg/kg intraperitoneal, nontumor bearing FVB/NJ mice
How it was run: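 Nontumor-bearing FVB/NJ mice received 100 mg/kg test compound intraperitoneally or vehicle, and were sampled 3 or 24 h later. MT1 and MT2 expression in kidney and liver was measured by real-time PCR, normalised to β-actin and expressed relative to controls.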

[6] = system: transformed and untransformed cell types; assay type: cell-based; conditions: ZNA (30 μM) or clioquinol (30 μM) with ZnSO4; propidium iodide
[7] = system: cancer cells; test: long-term colony formation after 24 h treatment; assay type: cell-based, human; conditions: 24 h treatment then 3 weeks without compound
How it was run: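 Cells were exposed to test compound for 24 h, then grown in compound-free medium for 21 days. Colonies were stained with crystal violet and quantified, and the mean and standard deviation of four replicates were reported.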

[8] = system: MCF-10A and MCF-7 cells; test: evaluation of focused library; assay type: cell-based, human; conditions: MCF-7 versus MCF-10A; listed as compound 4
How it was run: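 MCF-7 breast cancer and untransformed MCF-10A mammary epithelial cells were given a range of test compound concentrations to generate dose–response curves. MCF-7 EC50 was the mean of three replicates. ΔAUC was the difference in area under the curve between MCF-7 and MCF-10A.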

[9] = system: malignant pleural effusion cells (PE1005339); test: 12-point dose–response assay in malignant pleural effusion cells; assay type: cell-based, human; conditions: PE1005339 tumor cells; 12-point dose–response; 4 days
How it was run: (§2)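 Dose–response after 4 days of treatment in immortalized primary human mammary epithelial cells (hTERT-HMEC) or in primary metastatic, chemoresistant breast cancer cells from a patient's malignant pleural effusion. A 12-point series is stated for the effusion cells. Mean and SD of three replicates.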

[10] = system: metal trafficking genes in MCF-7 cells; test: RT-PCR of metal trafficking gene induction; assay type: cell-based, human; conditions: ZNA 30 μM, 3 or 24 h, normalized to GAPDH
How it was run: (§3)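 Real-time PCR of metal trafficking gene induction after 3 or 24 h exposure to test compound at 30 μM, run in quadruplicate.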

[11] = system: MCF-10A cells; test: total cellular Zn^2+ by ICP-AES; assay type: cell-based, human; conditions: cotreatment with Zn^2+
How it was run: (§4)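 Total cellular zinc determined by inductively coupled plasma atomic emission spectroscopy after 3 h treatment with test compound alone or together with ZnSO4.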

[12] = system: primary mouse mammary epithelial cells (MECs) organoids; test: 3D organoid model of normal mammary growth and branching morphogenesis; assay type: cell-based; conditions: for delay in branching morphogenesis: single agent; for organoids killed: 3D branching assay
How it was run: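 Primary mouse mammary epithelial cells embedded in Matrigel and stimulated to branch with FGF2. Test compound and/or ZnSO4, or vehicle, added from 48 h. At 144 h, organoids stained with Hoechst (nuclei), calcein AM (live) and SYTOX Orange (dead), then imaged.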

[13] = system: MCF-10A; test: dose–response assay in untransformed mammary epithelial cell line; assay type: cell-based, human; conditions: 5 days
How it was run: (§5)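 Viability dose–response after 5 days of treatment in untransformed MCF-10A cells and in MCF-7, T47D and MDA-MB-231 breast cancer lines. Mean and SD of three replicates.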

[14] = system: metal trafficking genes in MCF-10A cells; test: RT-PCR of metal trafficking gene induction; assay type: cell-based, human; conditions: ZNA 30 μM, 3 or 24 h, normalized to GAPDH
How it was run: as §3

[15] = system: MCF-10A cells; test: long-term colony formation after 24 h treatment; assay type: cell-based, human; conditions: 24 h treatment then 3 weeks without compound
How it was run: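 Cells treated 24 h, then cultured 21 days in compound-free medium. Surviving colonies stained with crystal violet and quantified. Mean and SD of four replicates.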

[16] = system: MCF-10 and MCF-7 cell lines; test: cell viability; assay type: cell-based, human
How it was run: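 Test compound combined with exogenously added transition metal ions. Viability read as cellular ATP content after 24 h of treatment. Mean and SEM of three replicates, each normalized to its respective control.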

[17] = system: MCF-7 cells; test: FluoZin-3 and LysoTracker colocalization; assay type: cell-based, human; conditions: ZNA (30 μM) and ZnSO4 (30 μM), 2 h
How it was run: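 Cells exposed 2 h to test compound (30 μM) and/or ZnSO4 (30 μM). Costained with FluoZin-3 (zinc), LysoTracker (lysosomes) and Hoechst, then imaged by fluorescence microscopy. Overlap of FluoZin-3 and LysoTracker signals quantified.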

[18] = system: MCF-7 cells; test: cell death by propidium iodide staining and flow cytometry; assay type: cell-based, human; conditions: cotreatment with ZnSO4, within 24 h
How it was run: (§6)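 Cells treated 24 h with test compound combined with ZnSO4, then stained with propidium iodide and analysed by flow cytometry. Mean and SEM of three replicates, normalized to the control sample.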

[19] = system: MCF-7 cells; test: intracellular Zn^2+ by FluoZin-3 and flow cytometry; assay type: cell-based, human
How it was run: as §1

[20] = system: hTERT-HMEC; test: dose–response assay in immortalized mammary epithelial cells; assay type: cell-based, human; conditions: therapeutic window; hTERT-HMEC per Figure 2C; 4 days
How it was run: as §2

[21] = system: MCF-7 cells; test: total cellular Zn^2+ by ICP-AES; assay type: cell-based, human; conditions: 3 h, ZNA or ZNA/ZnSO4
How it was run: as §4

[22] = system: cytosolic cathepsin in MCF-7 cells; test: cytosolic cathepsin activity / cytoplasmic fractionation; assay type: cell-based, human
How it was run: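 Cells given test compound plus ZnSO4 for 6 h. Cytoplasmic cathepsin activity then measured with an enzymatic assay and expressed as mean activity relative to control. SEM of three experimental replicates.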

[23] = system: MCF-7, T47D, and MDA-MB231 breast cancer cell lines; test: dose–response assays in breast cancer cell lines; assay type: cell-based, human; conditions: malignant cell lines; 5 days
How it was run: as §5

[24] = system: MCF-10A; test: cell death by propidium iodide staining and flow cytometry; assay type: cell-based, human
How it was run: as §6

[25] = system: MCF-10A cells; test: cellular proliferation by EdU incorporation; assay type: cell-based, human; conditions: 6 h
How it was run: (§7)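 Proliferation measured as percent EdU incorporation after 6 h with test compound (30 μM) and/or ZnSO4 (30 μM). Mean and SEM of three experimental replicates; compared against control.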

[26] = system: MCF-7 cells; test: cellular proliferation by EdU incorporation; assay type: cell-based, human; conditions: 6 h
How it was run: as §7

[27] = system: untransformed mouse MECs and MCF-10A cells, in comparison to MCF-7 cells; test: intracellular Zn^2+ by FluoZin-3, comparison of zinc interactors; assay type: cell-based; conditions: 3 h, absence of exogenous Zn^2+
[28] = system: transformed and untransformed cells; test: cell viability; assay type: cell-based; conditions: 48 h; ATP quantification
[29] = system: a variety of cancer cell lines; conditions: read-out: IC50s; cited from earlier work
[30] = system: immortalized human mammary epithelial cells (hTERT-HMEC); conditions: 10 μM; cited from earlier work
[31] = system: epidermal growth factor (EGF)-stimulated DNA synthesis; conditions: cited from earlier work
[32] = system: primary metastatic tumor cells derived from malignant pleural effusions (PEs) of breast cancer patients; conditions: 10 μM; PE cells; cited from earlier work

## COc1ccc(-c2c(Cc3ccccc3)[nH]/c(=N\C(=O)c3ccccc3F)n2C)cc1 [ZNA, zinaamidole A]
[1]; ZNA 100 mg/kg i.p. once a day plus 25 mM ZnSO4 in drinking water, 21 days
  survival versus control-treated or ZnSO4-only groups: significant survival advantage
[1]; ZNA 100 mg/kg i.p. once a day, 21 days
  general toxicity, adverse reactions, body weight: no general toxicity, adverse reactions, or decreases in body weight
[1]; ZNA alone 100 mg/kg i.p. once a day for 21 days
  survival versus control-treated or ZnSO4-only groups: significant survival advantage
[1]; combination of ZNA and ZnSO4, 21 days
  general toxicity, adverse reactions, body weight: no general toxicity, adverse reactions, or decreases in body weight
[2]; ZNA alone, MDA-MB-231, MCF-10A
  caspase 3/7, 8, or 9 activity: either minimal or not observed
[2]; ZNA/ZnSO4, MDA-MB-231, MCF-10A
  caspase 3/7, 8, or 9 activity: either minimal or not observed
[3]; 48 h, no exogenous Zn^2+
  increase in intracellular Zn^2+ (FluoZin-3): 2 fold
[3]; cotreatment with Zn^2+
  intracellular Zn^2+ level versus vehicle control (FluoZin-3): less than 10 fold
[4]; ZNA-alone
  organoids with strong cell extrusion phenotype: about 70%
[4]; ZNA/ZnSO4 cotreatment
  organoids to which treatment was cytotoxic: over 80%
[5]; 3 h
  MT1 and MT2 expression versus control treated mice: increased
[5]; 24 h
  MT1 and MT2 expression: decreased
[6]
  cytotoxic effect of combination with ZnSO4, time-course: only observed in the transformed cell line
[7]
  long-term proliferative potential (colonies): significantly affected long-term proliferative potential
[8]
  potency and selectivity (EC50 in MCF-7, ΔAUC between MCF-7 and MCF-10A): significant increase in potency and selectivity; also recorded: greatest balance of potency and selectivity
[9]
  EC50: 4.12 µM
[10]
  metal trafficking gene expression: 75 fold
[11]
  total cellular Zn^2+ (ICP-AES): below detectable levels
[12]; combination ZNA/ZnSO4, 144 h
  organoids healthy with no visible extruding cells: Greater than 60%
  organoids with either full or partial branching: approximately 90%
[12]
  delay in branching morphogenesis: 24 h
[13]
  sensitivity (cell viability): reduced sensitivity
[14]
  metal trafficking gene expression: 5 fold
[15]
  effect on long-term proliferative potential (colonies): greatly attenuated
[16]; MCF-10A and MCF-7, 24 h, ATP
  effect on cell viability in combination with Zn^2+: highly synergistic and cancer selective
[16]; MCF-10 and MCF-7, 24 h, ATP
  effect on cell viability in cotreatment with Cu^2+: nonselective cell death
[16]; broader series of metals
  effect on cell viability with Ni, Co, and Mn compared to ZNA alone: minimal changes in cell viability
[16]; untransformed and transformed cell lines, 24 h, ATP
  effect on cell viability in combination with Fe^2+: relatively little effect
[17]
  FluoZin-3 and LysoTracker overlap: significant increase
[18]
  cell death: > 80%
[19]; 24 h, with ACTD
  intracellular Zn^2+ on cotreatment with Actinomycin D versus ZNA-alone: statistically significant increase
[19]; 48 h, no exogenous Zn^2+
  increase in FluoZin-3 fluorescence (intracellular Zn^2+): 13 fold
[19]; in the presence of 30 μM Zn^2+, 3 h
  intracellular Zn^2+ concentration (FluoZin-3): 170 times
[20]
  IC50: > 100 µM
[21]
  total cellular Zn^2+ (ICP-AES): increase in total cellular Zn^2+
[22]; MCF-7, combination of ZNA and ZnSO4, 6 h
  cytosolic cathepsin activity: significant increase
[22]; MCF-7s, ZNA/ZnSO4, cytoplasmic fractionation
  cytosolic cathepsins B, D, and L relative to untreated cells: increase
[23]
  cell viability: decreased cell viability
[24]; ZNA alone, 24 h
  cell death: unaffected
[24]; combination with ZnSO4, 24 h
  cell death: unaffected
[25]; ZNA (30 μM)/ZnSO4 (30 μM)
  EdU incorporation: only partially inhibiting
[25]; ZNA alone 30 μM
  EdU incorporation: only a partial reduction
[26]; ZNA (30 μM)/ZnSO4 (30 μM)
  EdU incorporation: complete block
[26]; ZNA alone 30 μM
  EdU incorporation: only a partial reduction

## O=S(=O)([O-])[O-].[Zn+2] [ZnSO4]
[12]
  delay in branching morphogenesis: 24 h

## Oc1c(I)cc(Cl)c2cccnc12 [clioquinol]
[6]
  cytotoxic effect of combination with ZnSO4, time-course: cytotoxic toward all cell types tested
[27]
  intracellular Zn^2+ levels (FluoZin-3): increase in intracellular Zn^2+
[12]; compound alone
  organoids killed: 100%
[12]; with ZnSO4
  organoids killed: 100%
[28]
  toxicity of combination with ZnSO4: toxic to both transformed and untransformed cells
[29]
  IC50: 5 to 50 µM

## naamidine A
[30]
  decrease in cell viability: 100%
[27]
  intracellular Zn^2+ levels (FluoZin-3): decreased or unchanged
[12]; compound alone
  organoids killed: 100%
[12]; with exogenous ZnSO4
  effect of exogenous ZnSO4 on cytotoxic effects in organoids: rescued the cytotoxic effects
[31]
  inhibition of EGF-stimulated DNA synthesis: submicromolar
[32]
  decrease in cell viability: 100%
